Test results from paper PMC3309561 (Biochimica et biophysica acta, 2010).

System: 15 base pair duplex DNA
Assay: Near-UV circular dichroism / UV absorbance titration of duplex DNA with peptide
Assay type: binding
Settings: UV absorbance spectra during titration of duplex DNA, room temperature
Procedure, shortened: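 15 bp duplex DNA at 1.66 µM (typically 1–2 µM) was titrated at room temperature with small additions of a 5 mg/ml peptide stock. UV absorbance was acquired at the same time as the near-UV CD, in a 10 mm cell from 340 to 220 nm, across increasing peptide/DNA molar ratios. Uncorrected spectra show light scattering; zeroed spectra (340 nm) track 260 nm absorbance.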

## GIGKFLHSAKKFGKAFVGEIMNS-NH2 [Magainin 2 amide]
  Turbidity (light scattering) above 310 nm of DNA with peptide: absence of turbidity
